Measured values as given in ChEMBL document CHEMBL1125051, “Synthesis and antineoplastic properties of ether-linked thioglycolipids” (1990).

What was measured:
[1] = system: X63/OMIL3 cell line; assay: Antineoplastic activity against X63/OMIL3 cell line in which [3H]thymidine was incorporated into DNA; format: functional, Mus musculus; set-up: concentration or dose not given beside the values
Procedure, shortened: (§1)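 Mouse leukemic/myeloma/hybridoma lines kept at 37 °C in RPMI 1640 with 10% heat-inactivated FBS, penicillin, streptomycin, 50 μM mercaptoethanol. 2×10^4 cells/well exposed to drug at 40 μM for 48 h. Drug was diluted from 0.1 M ethanol stock into medium, and controls received ethanol-containing medium. [3H]thymidine (0.1 μCi/well) was then added for 24 h. Cells were harvested onto glass-fibre filters and water-washed, and DNA-incorporated counts were taken by scintillation as % of control.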

[2] = system: C653; assay: Antineoplastic activity against C653 cell line in which [3H]-thymidine was incorporated into DNA; format: functional, Mus musculus; set-up: concentration or dose not given beside the values; procedure, shortened: as §1
[3] = system: WEHI3B; assay: Antineoplastic activity against WEHI 3B cell line in which [3H]thymidine was incorporated into DNA; format: functional, Mus musculus; set-up: concentration or dose not given beside the values; procedure, shortened: as §1
[4] = system: R6X-B15; assay: Antineoplastic activity against R6X-B15 cell line in which [3H]thymidine was incorporated into DNA; format: functional, Mus musculus; procedure, shortened: as §1
[5] = Compound was evaluated for WEHI-3B cell viability after 48 hour at a concentration of 0 uM of compound was reported.; format: functional, Mus musculus
Procedure, shortened: (§2)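 WEHI-3B cells were treated with drug at 0–30 μM for 24 or 48 h in RPMI 1640 with 10% FBS at 37 °C. Cells were then diluted 1:10 in 2.5% trypan blue and counted by light microscopy, with dye-stained cells scored dead. Viability is given as % of untreated control.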

[6] = Compound was evaluated for WEHI-3B cell viability after 48 hour at a concentration of 2.5 uM of compound was reported.; format: functional, Mus musculus; procedure, shortened: as §2
[7] = Compound was evaluated for WEHI-3B cell viability after 24 hour at a concentration of 5 uM of compound was reported.; format: functional, Mus musculus; procedure, shortened: as §2
[8] = Compound was evaluated for WEHI-3B cell viability after 48 hour at a concentration of 30 uM of compound was reported.; format: functional, Mus musculus; procedure, shortened: as §2
[9] = Compound was evaluated for WEHI-3B cell viability after 24 hour at a concentration of 0 uM of compound was reported.; format: functional, Mus musculus; procedure, shortened: as §2
[10] = Compound was evaluated for WEHI-3B cell viability after 24 hour at a concentration of 1.25 uM of compound was reported.; format: functional, Mus musculus; procedure, shortened: as §2
[11] = Compound was evaluated for WEHI-3B cell viability after 48 hour at a concentration of 10 uM of compound was reported.; format: functional, Mus musculus; procedure, shortened: as §2
[12] = Compound was evaluated for WEHI-3B cell viability after 48 hour at a concentration of 1.25 uM of compound was reported.; format: functional, Mus musculus; procedure, shortened: as §2
[13] = Compound was evaluated for WEHI-3B cell viability after 24 hour at a concentration of 30 uM of compound was reported.; format: functional, Mus musculus; procedure, shortened: as §2
[14] = Compound was evaluated for WEHI-3B cell viability after 24 hour at a concentration of 2.5 uM of compound was reported.; format: functional, Mus musculus; procedure, shortened: as §2
[15] = Compound was evaluated for WEHI-3B cell viability after 24 hour at a concentration of 10 uM of compound was reported.; format: functional, Mus musculus; procedure, shortened: as §2
[16] = Compound was evaluated for WEHI-3B cell viability after 48 hour at a concentration of 5 uM of compound was reported.; format: functional, Mus musculus; procedure, shortened: as §2
[17] = Time course effect on killing of WEHI 3B cells at 40 uM concentration, cells were incubated with it 72 hr before addition of [3H]thymidine; format: functional, cell-based; settings: Mus musculus, WEHI3B
Procedure, shortened: (§3)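 Mouse WEHI 3B cells (RPMI 1640, 10% heat-inactivated FBS, penicillin, streptomycin, 50 μM mercaptoethanol, 37 °C) were seeded at 2×10^4 cells/well. Drug was diluted from 0.1 M ethanol stock into medium, with an ethanol vehicle control. After the stated preincubation, [3H]thymidine (0.1 μCi/well) was added for a further 24 h at 37 °C. Cells were harvested on glass-fibre filters, water-washed and scintillation-counted. Result is % cell survival versus control, mean ± SD, n = 8.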

[18] = Time course effect on killing of WEHI 3B cells at 30 uM concentration, cells were incubated with it 6 hr before addition of [3H]thymidine; format: functional, cell-based; settings: Mus musculus, WEHI3B; procedure, shortened: as §3
[19] = Time course effect on killing of WEHI 3B cells at 30 uM concentration, cells were incubated with it 3 hr before addition of [3H]thymidine; format: functional, cell-based; settings: Mus musculus, WEHI3B; procedure, shortened: as §3
[20] = Time course effect on killing of WEHI 3B cells at 40 uM concentration, cells were incubated with it 48 hr before addition of [3H]thymidine; format: functional, cell-based; settings: Mus musculus, WEHI3B; procedure, shortened: as §3
[21] = Time course effect on killing of WEHI 3B cells at 40 uM concentration, cells were incubated with it 24 hr before addition of [3H]-thymidine; format: functional, cell-based; settings: Mus musculus, WEHI3B; procedure, shortened: as §3
[22] = Time course effect on killing of WEHI 3B cells at 40 uM concentration, cells were incubated with it 0 mins before addition of [3H]thymidine; format: functional, cell-based; settings: Mus musculus, WEHI3B; procedure, shortened: as §3
[23] = Time course effect on killing of WEHI 3B cells at 30 uM concentration, cells were incubated with it 48 hours before addition of [3H]thymidine; format: functional, cell-based; settings: Mus musculus, WEHI3B; procedure, shortened: as §3
[24] = Time course effect on killing of WEHI 3B cells at 30 uM concentration, cells were incubated with it 72 hours before addition of [3H]thymidine; format: functional, cell-based; settings: Mus musculus, WEHI3B; procedure, shortened: as §3
[25] = Time course effect on killing of WEHI 3B cells at 30 uM concentration, cells were incubated with it 0 minutes before addition of [3H]thymidine; format: functional, cell-based; settings: Mus musculus, WEHI3B; procedure, shortened: as §3
[26] = Time course effect on killing of WEHI 3B cells at 40 uM concentration, cells were incubated with it 3 hr before addition of [3H]thymidine; format: functional, cell-based; settings: Mus musculus, WEHI3B; procedure, shortened: as §3
[27] = Time course effect on killing of WEHI 3B cells at 30 uM concentration, cells were incubated with it 24 hr before addition of [3H]thymidine; format: functional, cell-based; settings: Mus musculus, WEHI3B; procedure, shortened: as §3
[28] = Time course effect on killing of WEHI 3B cells at 40 uM concentration, cells were incubated with it 6 hours before addition of [3H]-thymidine; format: functional, cell-based; settings: Mus musculus, WEHI3B; procedure, shortened: as §3

Row | Structure (SMILES) | Control [1] [%] | Control [2] [%] | Control [3] [%] | Control [4] [%] | Viable cells [5] [%] | Viable cells [6] [%] | Viable cells [7] [%] | Viable cells [8] [%] | Viable cells [9] [%] | Viable cells [10] [%] | Viable cells [11] [%] | Viable cells [12] [%] | Viable cells [13] [%] | Viable cells [14] [%] | Viable cells [15] [%] | Viable cells [16] [%] | further results
1 | CCCCCCCCCCCCCCCCOC[C@@H](COP(=O)([O-])OCC[N+](C)(C)C)OC | 2.5 | 5 | 0.3 | 45 | – | – | – | – | – | – | – | – | – | – | – | – | –
2 | CCCCCCCCCCCCCCCCOC[C@H](COP(=O)([O-])OCC[N+](C)(C)C)OC | 3 | 4 | 0.4 | 55 | 100 | 18 | 8 | 0 | 100 | 44 | 0 | 48 | 0 | 39 | 0 | 1 | –
3 | CCCCCCCCCCCCCCCCOC[C@H](CS[C@@H]1O[C@@H](CO)[C@@H](O)[C@H](O)[C@H]1O)OC | 84 | 78 | 80 | 98 | – | – | – | – | – | – | – | – | – | – | – | – | –
4 | CCCCCCCCCCCCCCCCOC[C@H](CS[C@H]1O[C@@H](CO)[C@@H](O)[C@H](O)[C@H]1O)OC | 71 | 13 | 7 | 66 | 100 | 64 | 64 | 0 | 100 | 90 | 0.3 | 72 | 48 | 75 | 53 | 25 | Cell survival [17]: 0%; Cell survival [18]: 53%; Cell survival [19]: 57%; Cell survival [20]: 0.5%; Cell survival [21]: 20%; Cell survival [22]: 49%; Cell survival [23]: 46%; Cell survival [24]: 25%; Cell survival [25]: 79%; Cell survival [26]: 49%; Cell survival [27]: 48%; Cell survival [28]: 27%
5 | CCCCCCCCCCCCCCCCOC[C@@H](CO[C@@H]1O[C@@H](CO)[C@@H](O)[C@H](O)[C@@H]1O)OC | 95 | 70 | 82 | 89 | – | – | – | – | – | – | – | – | – | – | – | – | –
6 | CCCCCCCCCCCCCCCCOC[C@H](CO[C@@H]1O[C@@H](CO)[C@@H](O)[C@H](O)[C@@H]1O)OC | 42 | 7 | 26 | 75 | – | – | – | – | – | – | – | – | – | – | – | – | –
